Reference: ChEMBL document CHEMBL1126600, “A trans-platinum complex showing higher antitumor activity than the cis congeners” (J Med Chem, 1993)

Experiments:
Format in all cases: functional, cell-based
Conditions in all cases: Mus musculus
[1] = test system: P388; assay: Effect was evaluated by implanting P388 cells into B6D2F1 mice and treated for 1-7 days at 2 umol/ Kg dose
Procedure, shortened: (§1)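 P388 or P388/DDP leukemia cells (10^6/mouse) implanted ip into B6D2F1 mice on day 0; 6 animals/group, 8 untreated controls. Complexes dissolved in water just before use, given ip. Read-out %T/C = median survival time ×100 of treated vs untreated; >125% taken as significant. P388/DDP subline raised in vivo by serial passage with single ip cis-DDP (20 µmol/kg) 2 days after implantation.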

[2] = test system: P388; assay: Effect was evaluated by implanting P388/DDP leukemia cells into B6D2F1 mice and treated for 1 day at 193 umol/ Kg dose; procedure, shortened: as §1
[3] = test system: P388; assay: Inhibitory effect was evaluated on the growth of P388 cells
Procedure, shortened: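 P388 cells (10^5 cells/mL, exponential growth) exposed to the platinum complexes at increasing concentrations for 1 h at 37 °C, drug removed, then grown 48 h more; cell number and viability counted by trypan blue exclusion. ID50 = 50% growth-inhibitory concentration; five experiments, each in triplicate, mean ± standard deviation.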

[4] = test system: P388; assay: Effect was evaluated by implanting P388 cells into B6D2F1 mice and treated for 1 day at 26 umol/ Kg dose; procedure, shortened: as §1
[5] = test system: P388; assay: Effect was evaluated by implanting P388/DDP leukemia cells into B6D2F1 mice and treated for 1-7 days at 2 umol/ Kg dose; procedure, shortened: as §1
[6] = test system: P388; assay: Effect was evaluated by implanting P388 cells into B6D2F1 mice and treated for 1 day at 193 umol/ Kg dose; procedure, shortened: as §1

| Sequence | T/C [1] | T/C [2] | ID50 [3] | T/C [4] | T/C [5] | T/C [6] |
| --- | --- | --- | --- | --- | --- | --- |
| CISPLATIN | 203% | 95% | 2.05 µM | 202% | 90% | – |
| TRANSPLATIN | – | 107% | 85 µM | – | – | 105% |
